Screens as filed in PubChem.
Hits are enriched below; roughly 2.1% of the tested compounds scored in any of these assays.
EWS-Fli block: inhibitors of EWS/Fli oncoprotein transcriptional activity; A673 NR0B1-luciferase reporter, viability-normalised; inhibition, % at 12.6 µM; 0.67% of 350,000 active; AID 651661;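 active = mean inhibition of at least 50% after viability correction, with every replicate also passing that limit; inconclusive = mean reaches 50% but only one of two replicates passes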;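 note: firefly luciferase signal divided by Alamar Blue viability fluorescence both relative to DMSO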
PAX8 inh HTS: inhibitors of PAX8 transcriptional activity in RMG-I cells | RMG-I TPO-luciferase reporter, SteadyGlo, 24 h | inhibition, % at 12.6 µM | 1.2% of 360,000 active;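 active = mean replicate inhibition at least 60% with every replicate also reaching 60%; inconclusive = only one of the two criteria is met; inactive = mean below 60% and not all replicates reaching 60%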;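 note: luciferase light reporting Pax8 driven TPO promoter activity; plate controls were median of neutral control wells for no effect and mitoxantrone controls for full effect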
PGC1a acetyl inh: lowers PGC1a acetylation signal in U2OS cells; 0.17% of 350,000 active; AlphaScreen anti-acetyl-lysine; with virally co-expressed GCN5 acetyltransferase; AID 651687; inhibition, % at 15.6 µM;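 active = every replicate shows inhibition of at least 40%; inconclusive = mean inhibition at least 40% but some replicate below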;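 note: 0% = neutral control wells and 100% = positive control wells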
Xi reactivation: X-chromosome reactivation activator | XiGFP mouse fibroblasts, % GFP-positive cells imaging, 3 d; cells co-treated with 5-aza-dC sensitizer; scaled so ellipticine positive control = 100% | activation, % at 7.58 µM | 0.055% of 360,000 active | AID 743238;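 active = mean normalized replicate activation at least 10% and every replicate at or above 10%; inconclusive = only one of the two criteria met; inactive = mean below 10% and not all replicates reach 10%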;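 note: 0% = median of on-plate neutral control wells and 100% = ellipticine 6 µM median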
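System: SV40-immortalized XiGFP fibroblast cells, line 68-5-11 / Incubation: 3-day compound exposure, then 15 min fixation at room temperature / Compound: single concentration per compound, delivered by pin transfer / Buffer or medium: DMEM plus 5-aza-dC sensitizer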
GSIS activator: primary screen for activators of insulin secretion dependent on glucose, INS-1E cells, GLuc reporter luminescence. INS-1E GLuc reporter insulin secretion, 2-3 h. 0.61% of 370,000 active. activation, % at 16.6 µM;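 active = lowest replicate activation of at least 40%, so every replicate reaches that level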;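 note: 0% = median of neutral control wells and 100% = median of IBMX positive control wells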
AF4-AF9 inh: blocks AF4 peptide binding to human AF9. P42568. AlphaScreen, biotin-AF4 peptide binding to FLAG-AF9. inhibition, % at 10 µM. 0.47% of 350,000 active;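 active = every replicate reaching a set inhibition limit, whatever the replicate mean, cut at about 25% in these data; inconclusive = mean inhibition reaches that limit but some replicates miss it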;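 note: 0% = plate neutral control median and 100% = total signal loss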
Target sequence (P42568 whole entry, looked up): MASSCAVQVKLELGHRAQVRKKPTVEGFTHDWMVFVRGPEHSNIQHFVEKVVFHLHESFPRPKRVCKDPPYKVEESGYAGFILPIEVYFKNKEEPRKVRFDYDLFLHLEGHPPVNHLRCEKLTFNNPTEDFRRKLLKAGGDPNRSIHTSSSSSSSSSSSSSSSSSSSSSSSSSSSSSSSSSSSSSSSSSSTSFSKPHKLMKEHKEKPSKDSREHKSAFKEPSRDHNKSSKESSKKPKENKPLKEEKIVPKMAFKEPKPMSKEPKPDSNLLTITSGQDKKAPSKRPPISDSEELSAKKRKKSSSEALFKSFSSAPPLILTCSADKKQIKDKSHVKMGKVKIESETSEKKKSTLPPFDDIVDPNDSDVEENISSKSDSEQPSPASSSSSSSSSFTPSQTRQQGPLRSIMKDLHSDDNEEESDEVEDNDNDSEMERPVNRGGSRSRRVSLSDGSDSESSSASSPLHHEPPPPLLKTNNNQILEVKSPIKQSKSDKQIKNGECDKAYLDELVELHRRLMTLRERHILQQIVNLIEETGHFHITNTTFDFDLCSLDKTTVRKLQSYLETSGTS
Active calls of the source: *; ? = inconclusive; nt = no result given.

SMILES	EWS-Fli block	PAX8 inh HTS	PGC1a acetyl inh	Xi reactivation	GSIS activator	AF4-AF9 inh
CCN1[C@@H]2c3ccc(C4=CCCCC4)c(=O)n3C[C@H]1[C@H](CO)[C@H]2C(=O)N1CCCCC1	-3	-2	nt	0	-10	-2
COc1cc(F)ccc1CN1CCC(n2nccc2NC(=O)C2CCOC2)CC1 (centres undefined)	nt	-2	nt	0	6	1
CCn1c(SCC(=O)OC)nc2sc3c(c2c1=O)CC(C)(C)OC3	-2	-4	1	0	74*	-2
COc1ccc(C(CCN2CCN(c3ccccc3)CC2)c2c(O)cc(OC)cc2OC)cc1 (centres undefined)	-5	-7	nt	0	-9	nt
CCOC(=O)C1CCN(C(=S)NC2CC3C=CC2C3)CC1 (centres undefined)	0	1	0	0	3	32*
Cc1ccc(-c2ccc([C@@H]3[C@H](CO)N4CCCCN(C(=O)Nc5cccc(F)c5)C[C@@H]34)cc2)cc1	32	81*	-15	nt	nt	4
COc1ccc2c3c(n(C)c2c1)[C@H](CO)NCC31CCN(Cc2ccccc2F)CC1	-7	nt	0	0	1	13
C[C@@H]1CN([C@H](C)CO)C(=O)c2cc(NC(=O)Cc3cn(C)c4ccccc34)ccc2O[C@H]1CN(C)C(=O)Nc1ccc(C(F)(F)F)cc1	0	nt	-6	-1	2	-3
COc1ccc(S(=O)(=O)Nc2ccc3c(c2)C(=O)N([C@H](C)CO)C[C@H](C)[C@H](CN(C)S(=O)(=O)c2ccc(F)cc2)OCCCC[C@H](C)O3)cc1	10	77*	-20	0	-41	4
CN(C)CCCn1c(=O)n(C2CCCCC2)c(=O)c2c3c(sc21)CCCCC3	2	17	3	0	-36	28*
C[C@H]1CCCCO[C@H](CN(C)C(=O)Nc2ccc(C(F)(F)F)cc2)[C@@H](C)CN([C@@H](C)CO)C(=O)c2cc(NC(=O)Nc3ccccc3)ccc2O1	-11	81*	8	0	2	-1
COc1ccc(C(=O)c2ccc(Br)cc2)cc1	nt	nt	-6	nt	84*	nt
CCOc1ccc2c(c1)C(C)=CC(C)(C)N2S(=O)(=O)c1ccc(C)cc1	24	82*	-64	1	-7	1
C[C@H]1CN([C@@H](C)CO)C(=O)Cc2cc(NC(=O)CCN3CCOCC3)ccc2O[C@H]1CN(C)S(=O)(=O)c1cn(C)cn1	-6	nt	-10	0	5	-7
CC(C)OC(=O)c1nn2c(C(F)(F)F)cc(-c3ccc(Br)o3)nc2c1Br	nt	nt	nt	nt	157*	nt
CC(C)(C)c1nnc(N/N=C/c2cc(Br)ccc2O)n(N)c1=O	nt	61*	nt	0	-30	nt
Cc1ccccc1/C=N/Nc1ccnc2cc(Cl)ccc12	21	7	nt	0	nt	-9
Cc1ccc(NCc2nnc(SCC(=O)Nc3ncc(C)s3)n2Cc2ccco2)c(C)c1	nt	2	16	nt	156*	nt
C[C@@H]1CCCCO[C@H](CN(C)Cc2ccc(C(=O)O)cc2)[C@H](C)CN([C@H](C)CO)C(=O)c2cc(NC(=O)C3CCCCC3)ccc2O1	-5	15	10	0	2	2
O=C(CCN1CCCCC1)NCC[C@@H]1CC[C@H](NC(=O)C2CCCCC2)[C@H](CO)O1	-10	nt	nt	?	-9	-2
CC(C)NC(=O)N(C)C[C@H]1Oc2ccc(NC(=O)Cc3ccccc3)cc2C(=O)N([C@H](C)CO)C[C@H]1C	-1	-8	4	0	8	-2
C[C@H]1CN([C@@H](C)CO)C(=O)Cc2cc(NC(=O)Nc3ccc(F)cc3)ccc2O[C@@H]1CN(C)Cc1ccc(C(=O)Nc2ccccc2N)cc1	6	5	12	0	14	0
C[C@@H]1CN([C@@H](C)CO)C(=O)Cc2cc(NS(=O)(=O)c3ccc(Cl)cc3)ccc2O[C@H]1CN(C)S(C)(=O)=O	-2	2	2	0	0	-1
COc1cccc(-c2ccc3c(c2)[C@@H]2[C@@H](CCN2S(=O)(=O)c2ccccc2OC)[C@H](CO)N3C)c1	0	84*	6	0	-32	4
O=C(c1cc2c(s1)CCCC2)N1CCN(Cc2ccc3c(c2)OCO3)CC1	nt	nt	-17	nt	nt	nt
SMILES	EWS-Fli block	PAX8 inh HTS	PGC1a acetyl inh	Xi reactivation	GSIS activator	AF4-AF9 inh
c1ccc(COc2ccc(OCCCN3CCCC3)cc2)cc1	-11	67*	nt	0	1	9
CN1c2ccc(C3=CCCCC3)cc2[C@H]2[C@H](CCN2C(=O)NC2CCCCC2)[C@@H]1CO	-3	77*	-6	0	-21	nt
COc1cc(SC)ccc1C(=O)Nc1nc2ccccc2[nH]1	94*	114*	nt	0	12	-2
C[C@@H]1CN([C@@H](C)CO)C(=O)c2cc(NC(=O)Nc3ccccc3)ccc2O[C@@H](C)CCCCO[C@H]1CN(C)C(=O)Cc1ccccc1	7	10	-1	0	9	0
C[C@H]1CCCCO[C@@H](CN(C)Cc2ccc(C(=O)O)cc2)[C@@H](C)CN([C@@H](C)CO)C(=O)c2cc(NC(=O)Cc3ccccc3)ccc2O1	-7	-8	-10	0	0	3
CC(C)NC(=O)N1Cc2cc(C(=O)NC3CCC3)nc(-c3cccc(-c4cccnc4)c3)c2[C@@H]1CCO	nt	11	-12	0	-25	3
CC(=O)N1C[C@@H]2C(c3ccc(Br)cc3)[C@H](C1)N2C(C)=O (some centres undefined)	nt	nt	nt	0	1	nt
O=C(CCCCCCC(=O)Nc1ccccc1)NO	71*	102*	?	0	-18	-1
CSc1cccc(NC(=O)C(=O)NCc2ccccc2)c1	-2	-11	-3	0	7	0
COc1ccc(NC(=O)Nc2cccc3c2O[C@H](CN(C)Cc2ccc(Oc4ccccc4)cc2)[C@H](C)CN([C@@H](C)CO)C3=O)cc1	4	2	15	-1	-11	3
Cn1c(CCN2CCN(c3ccccn3)CC2)nc2cc(NC(=O)COc3ccccc3)ccc21	nt	66*	6	0	-4	2
CCCCc1c(-c2ccccc2OC)ncn1CCc1ccc(OC)cc1	4	7	nt	0	1	19
CS(=O)(=O)N1CCCCC1c1cc(C(=O)Nc2cccc3c2CCCC3)no1 (centres undefined)	-5	20	-3	0	54*	2
COc1cc2c3nnc(-c4ccc(F)cc4)c-3cn(Cc3ccccc3F)c2cc1OC	?	54	nt	114*	12	3
O=C(/C=C/c1ccccc1)NCCc1ccc2c(c1)OCCO2	-4	69*	nt	0	-4	2
O=S(=O)(N[C@@H]1CC[C@H](CCn2cc(-c3cccc(F)c3)nn2)O[C@@H]1CO)c1ccc(F)cc1	0	nt	-10	0	-17	-2
COc1ccc2c3c(n(C)c2c1)[C@@H](CO)N(C(=O)Nc1ccc(F)cc1)CC31CCN(C(=O)c2ccc3c(c2)OCO3)CC1	0	5	-7	0	13	-2
O=C(/C=C/c1cccs1)c1ccc(NC(=O)c2cccc(Br)c2)cc1	nt	-128	48*	nt	nt	nt
CC(=O)NC(c1ccc(N(C)C)cc1)c1cc(Cl)c2cccnc2c1O (centres undefined)	24	85*	8	0	nt	1
C[C@@H]1CCCCO[C@H](CN(C)Cc2ccc(Cl)c(Cl)c2)[C@H](C)CN([C@@H](C)CO)C(=O)c2cc(NS(=O)(=O)c3ccc(Cl)cc3)ccc2O1	5	95*	-21	0	-16	1
